Measurements: ChEMBL document CHEMBL4052594, “Discovery of Pyrrolidine-Containing GPR40 Agonists: Stereochemistry Effects a Change in Binding Mode” (J Med Chem, 2017)
pEC50, pKi: −log10 of the molar value. Activity calls are given as the source filed them. The calls are words filed in the database; no cut-off is given here.

How the values were obtained:
[1] = AUC (0 to 4 hrs) in C57BL/6J mouse at 10 mg/kg, po; type: ADME, organism-based; design: time < 4 hr, dose 10 mg/kg, route oral; conditions: in vivo
[2] = target: T1, Free fatty acid receptor 1 (Homo sapiens, UniProt O14842); assay: Agonist activity at human GPR40 transfected in HEK293 cells assessed as induction of cAMP accumulation incubated for 30 to 45 mins by HTRF assay; type: functional, cell-based
[3] = target: Free fatty acid receptor 1 (Mus musculus) (UniProt Q76JU9); assay: Intrinsic activity at mouse GPR40 expressed in CHO-A12 cells assessed as increase in intracellular calcium flux at 8.3 uM measured for 100 secs by FLIPR assay […]; type: functional, cell-based
[4] = tested on: Mus musculus; assay: Antidiabetic activity in C57BL/6J mouse assessed as reduction of plasma glucose excursion at 10 to 100 mg/kg, po pretreated for 1 hr followed by glucose challenge measured up to 120 mins by iGTT; type: functional, organism-based
[5] = target: T1, Free fatty acid receptor 1; assay: Binding affinity to human GPR40 expressed in HEK293 cell membranes after 1 hr by radioligand displacement based scintillation counting method
Summary of the method: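 Binding of human GPR40 measured as Ki against a radioligand. Mean of at least two runs. Displacement of the label appears as a negative slope and potentiation as a positive one.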

[6] = target: Free fatty acid receptor 1 (Mus musculus) (UniProt Q76JU9); assay: (§1) Agonist activity at GPR40 in mouse STC1 cells assessed as induction of GLP-1 secretion measured after 1 hr by HTRF assay; type: cell-based
[7] = target: T1, Free fatty acid receptor 1; assay: Agonist activity at human GPR40 expressed in CHO-A12 cells assessed as increase in intracellular calcium flux measured for 100 secs by FLIPR assay; type: functional, cell-based
[8] = Cmax in C57BL/6J mouse at 10 mg/kg, po; type: ADME, organism-based; design: dose 10 mg/kg, route oral; conditions: in vivo
[9] = target: T1, Free fatty acid receptor 1; assay: Partial agonist activity at human GPR40 inducibly expressed in HEK293 cells assessed as increase in intracellular calcium flux measured for 100 secs by FLIPR assay; type: functional, cell-based
[10] = target: T1, Free fatty acid receptor 1; assay: Intrinsic activity at human GPR40 transfected in HEK293 cells assessed as induction of cAMP accumulation at 16.7 uM incubated for 30 to 45 mins by HTRF assay relative to […]; type: functional, cell-based
[11] = target: T2, Free fatty acid receptor 1 (Mus musculus, UniProt Q76JU9); assay: Agonist activity at mouse GPR40 expressed in CHO-A12 cells assessed as increase in intracellular calcium flux measured for 100 secs by FLIPR assay; type: functional, cell-based
[12] = target: T1, Free fatty acid receptor 1; assay: Agonist activity at human GPR40 inducibly expressed in HEK293 cells assessed as increase in intracellular calcium flux measured for 100 secs by FLIPR assay; type: functional, cell-based
[13] = target: Free fatty acid receptor 1 (Mus musculus) (UniProt Q76JU9); assay: Agonist activity at mouse GPR40 inducibly expressed in HEK293 cells assessed as increase in intracellular calcium flux measured for 100 secs by FLIPR assay; type: functional, cell-based
[14] = target: T1, Free fatty acid receptor 1; assay: Potentiation of DHA-induced agonist activity at human GPR40 inducibly expressed in HEK293 cells assessed as increase in intracellular calcium flux at 10 nM measured for 100 secs by FLIPR assay; type: functional, cell-based
Summary of the method: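 Ca2+ FLIPR concentration-response to DHA in inducible hGPR40 cells, alone or with fixed added test compound (3 nM or 10 nM); curve shift assessed.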

[15] = tested on: Mus musculus; assay: Antidiabetic activity in C57BL/6J mouse assessed as change in plasma glucose AUC (0 to 120 mins) at 1 mg/kg, po administered 1 hr prior to glucose challenge by oral glucose tolerance test; type: functional
Summary of the method: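 C57BL/6J mice dosed orally at 0.3 or 1 mg/kg 1 h before an oral glucose bolus. Plasma glucose sampled at -60, -20, 0, 20, 40, 60 and 120 min; glucose AUC0-120 expressed relative to vehicle.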

[16] = target: T2, Free fatty acid receptor 1; assay: as §1; type: cell-based
[17] = target: T1, Free fatty acid receptor 1; assay: Potentiation of DHA-induced agonist activity at human GPR40 inducibly expressed in HEK293 cells assessed as increase in intracellular calcium flux at agonism EC50 measured for 100 secs by FLIPR assay; type: functional, cell-based
[18] = Antagonist activity at sodium channel (unknown origin); conditions: human
[19] = target: T3, Nuclear receptor subfamily 1 group I member 2 (Homo sapiens, UniProt O75469); assay: Antagonist activity at PXR (unknown origin); type: ADME
T3 sequence (O75469 whole entry): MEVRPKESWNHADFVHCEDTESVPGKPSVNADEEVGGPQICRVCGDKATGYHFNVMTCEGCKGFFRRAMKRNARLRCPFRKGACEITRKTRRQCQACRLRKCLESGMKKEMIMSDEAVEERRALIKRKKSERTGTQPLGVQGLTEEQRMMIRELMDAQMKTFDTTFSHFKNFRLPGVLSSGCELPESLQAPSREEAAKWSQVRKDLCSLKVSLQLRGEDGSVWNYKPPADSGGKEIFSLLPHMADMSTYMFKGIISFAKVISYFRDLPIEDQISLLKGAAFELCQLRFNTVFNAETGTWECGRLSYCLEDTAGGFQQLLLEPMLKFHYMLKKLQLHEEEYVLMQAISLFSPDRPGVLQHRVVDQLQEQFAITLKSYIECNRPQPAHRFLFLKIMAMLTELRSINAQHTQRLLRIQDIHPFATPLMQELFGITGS

[20] = target: T4, PPARgamma (Homo sapiens, UniProt P37231); assay: Transactivation of human Gal4 fused PPARgamma-LBD expressed in HEK293 cells at 4.8 uM after 18 hrs by luciferase reporter gene assay relative to […]; type: cell-based; conditions: HEK293 cells expressing Gal4-fused human PPARgamma-LBD
T4 sequence (P37231 whole entry): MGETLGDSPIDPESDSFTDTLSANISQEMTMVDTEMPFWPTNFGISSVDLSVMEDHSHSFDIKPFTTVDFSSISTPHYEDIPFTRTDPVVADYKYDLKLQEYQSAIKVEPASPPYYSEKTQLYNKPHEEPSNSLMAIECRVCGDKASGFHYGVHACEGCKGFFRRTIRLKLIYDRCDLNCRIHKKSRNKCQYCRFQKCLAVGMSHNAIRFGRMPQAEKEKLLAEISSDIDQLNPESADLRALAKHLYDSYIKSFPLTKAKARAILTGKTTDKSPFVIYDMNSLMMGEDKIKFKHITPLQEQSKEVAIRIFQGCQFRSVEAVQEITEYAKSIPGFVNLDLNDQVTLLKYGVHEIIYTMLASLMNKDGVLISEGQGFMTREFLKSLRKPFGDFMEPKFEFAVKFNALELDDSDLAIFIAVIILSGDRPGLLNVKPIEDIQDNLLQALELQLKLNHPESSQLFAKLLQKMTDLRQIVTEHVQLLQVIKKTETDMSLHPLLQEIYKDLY

[21] = target: T5, Peroxisome proliferator-activated receptor gamma (Homo sapiens, UniProt P37231); assay: Transactivation of human Gal4 fused PPARgamma-LBD expressed in HEK293 cells after 18 hrs by luciferase reporter gene assay; type: cell-based
T5 sequence (P37231 whole entry): T4 sequence (P37231 whole entry)
Summary of the method: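 Gal4 gene reporter transactivation assay for PPARγ; EC50 and Ymax reported.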

T1 sequence (O14842 whole entry): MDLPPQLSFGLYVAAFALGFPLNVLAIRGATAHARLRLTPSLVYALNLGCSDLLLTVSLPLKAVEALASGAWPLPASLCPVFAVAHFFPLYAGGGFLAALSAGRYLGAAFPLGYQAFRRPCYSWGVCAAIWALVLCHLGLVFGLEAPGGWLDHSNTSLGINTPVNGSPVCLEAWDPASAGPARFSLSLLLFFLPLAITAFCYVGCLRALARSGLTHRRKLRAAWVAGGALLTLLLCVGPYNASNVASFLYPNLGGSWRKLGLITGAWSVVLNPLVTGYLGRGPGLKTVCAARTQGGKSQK
T2 sequence (Q76JU9 whole entry): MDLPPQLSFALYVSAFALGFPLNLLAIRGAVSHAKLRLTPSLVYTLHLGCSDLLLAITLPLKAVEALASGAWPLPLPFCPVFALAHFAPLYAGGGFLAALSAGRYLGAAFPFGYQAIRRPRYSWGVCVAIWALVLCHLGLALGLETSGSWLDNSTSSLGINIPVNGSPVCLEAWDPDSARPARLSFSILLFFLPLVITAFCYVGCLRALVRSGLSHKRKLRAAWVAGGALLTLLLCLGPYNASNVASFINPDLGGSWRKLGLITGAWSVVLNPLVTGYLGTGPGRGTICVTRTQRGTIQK
Free fatty acid receptor 1 (Mus musculus), sequence (Q76JU9 whole entry): as above

SMILES | pEC50 [2] | Intrinsic activity [3] [%] | pKi [5] | pEC50 [7] | Intrinsic activity [10] [%] | pEC50 [11] | inhibition (INH) [19] | also measured
COc1ccc(F)c(-c2ccc(Cc3ccc(N4CC(C(F)(F)F)CC4CC(=O)O)cc3)c(C)c2)c1 (mixture of isomers) |  |  |  |  |  |  |  | Activity [12]: Active; Activity [13]: Active
COc1ccc(F)c(-c2ccc(Cc3ccc(N4C[C@@H](C(F)(F)F)C[C@H]4CC(=O)O)cc3)c(C)c2)c1 | 5.62 | 46 | 7.35 | 6.31 | 28 | 5.62 |  | Activity [14]: inactive; Activity [15]: inactive; pEC50 [16]: 5.49; Activity [17]: inactive
O=C(O)C[C@@H]1CCCN1c1ccc(OCc2ccc(Cl)cc2Cl)cc1 |  | 54 to 66 | 6.05 | 6.47 |  | 5.35 | Active | INH [18]: 4 µM; Emax at 18 h, 4.8 µM [20]: 54%; pEC50 [21]: 4.77

The remaining molecules from weak to strong by pEC50 [7], led by results:

pEC50 [2] | Intrinsic activity [3] [%] | pKi [5] | pEC50 [7] | Intrinsic activity [10] [%] | pEC50 [11] | inhibition (INH) [19] | SMILES | also measured
 | 41 to 73 |  | 6.72 |  | 5.47 | Active | Cc1ccccc1COc1ccc(N2CCC[C@H]2CC(=O)O)cc1 | inhibition (INH) [18]: Active
< 4.70 | 84 | 7.41 to 7.46 | 7.14 | 5 | 6.48 |  | Cc1ccccc1Oc1ccc(N2C[C@@H](C(F)(F)F)C[C@H]2CC(=O)O)cc1 | AUC(0-t) at 4 h [1]: 7 µM·h; Activity [4]: inactive; Activity [6]: inactive; Cmax [8]: 4.7 µM; Activity [9]: Active
